The source of these data is ChEMBL document CHEMBL1138514, “Rhodamine inhibitors of P-glycoprotein: an amide/thioamide "switch" for ATPase activity” (J Med Chem, 2009).

The term Km denotes the concentration of substrate that gives half-maximal velocity.

Data set [1] concerns COc1ccc(-c2c3ccc(=[N+](C)C)cc-3sc3cc(N(C)C)ccc23)cc1OC. The experiment in a line: (§1) Induction of mouse cysteine-less MDR3 ATPase activity by apparent Michaelis-Menten constant. In a few lines:
(§2)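 Isolated P-gp ATPase activity is measured as inorganic phosphate released across a range of rhodamine concentrations. KM is the apparent Michaelis-Menten constant, the concentration giving half-maximal stimulation of ATPase activity.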

Data set [2] deals with CN(C)c1ccc2c(-c3ccsc3C(=O)O)c3ccc(=[N+](C)C)cc-3[se]c2c1. The description is as §1. The method in brief:
as §2

For data set [3], the system named is COc1cccc(-c2c3ccc(=[N+](C)C)cc-3[se]c3cc(N(C)C)ccc23)c1. The data set is described as §1. In a few lines: as §2
Data set [4] relates to CN(C)c1ccc2c(CCCOc3ccccc3)c3ccc(=[N+](C)C)cc-3sc2c1. The data set is described as §1. The method in brief:
as §2

Data set [5] relates to CN(C)c1ccc2c(-c3ccccc3C(=O)O)c3ccc(=[N+](C)C)cc-3sc2c1. The description is as §1. The method in brief:
as §2

Data set [6] relates to CCN(CC)C(=O)c1ccc(-c2c3ccc(=[N+](C)C)cc-3[se]c3cc(N(C)C)ccc23)s1. Described as §1. In a few lines: as §2
Data set [7] has as its system CCN(CC)C(=O)c1ccc(-c2c3ccc(=[N+](C)C)cc-3sc3cc(N(C)C)ccc23)s1. Described as §1. In a few lines:
as §2

Data set [8] has as its system CCOC(=O)c1ccc(-c2c3ccc(=[N+](C)C)cc-3sc3cc(N(C)C)ccc23)s1. The data set is described as §1. The method in brief:
as §2

Data set [9] concerns CN(C)c1ccc2c(-c3ccc(CCl)cc3)c3ccc(=[N+](C)C)cc-3oc2c1. The data set is described as §1. In a few lines: as §2
Data set [10] deals with COC(=O)c1ccccc1-c1c2ccc(=[N+](C)C)cc-2sc2cc(N(C)C)ccc12. The data set is described as §1. The method in brief:
as §2

Data set [11] concerns CCN(CC)C(=O)c1ccccc1-c1c2ccc(=[N+](C)C)cc-2sc2cc(N(C)C)ccc12. The data set is described as §1. In a few lines: as §2
Data set [12] concerns COc1ccc(-c2c3ccc(=[N+](C)C)cc-3[se]c3cc(N(C)C)ccc23)cc1OC. Briefly: not read.
The test system of data set [13] is COc1ccc(-c2c3ccc(=[N+](C)C)cc-3sc3cc(N(C)C)ccc23)cc1. The experiment in a line: not read.
Data set [14] has as its system C[N+](C)=c1ccc2c(-c3ccccc3)c3cc4c5c(c3[te]c-2c1)CCCN5CCC4. The experiment in a line: not read.
The subject of data set [15] is COc1ccc(-c2c3ccc(=[N+](C)C)cc-3sc3cc(N(C)C)ccc23)cc1OC. Briefly: not read.
The test system of data set [16] is CN(C)c1ccc2c(-c3ccsc3C(=O)O)c3ccc(=[N+](C)C)cc-3sc2c1. The experiment in a line: not read.
Data set [17] relates to COc1cccc(-c2c3ccc(=[N+](C)C)cc-3[te]c3cc(N(C)C)ccc23)c1. Briefly: not read.
The test system of data set [18] is CN(C)c1ccc2c(-c3ccccc3)c3ccc(=[N+](C)C)cc-3[te]c2c1. The experiment in a line: not read.
For data set [19], the system named is CN(C)c1ccc(-c2c3ccc(=[N+](C)C)cc-3[te]c3cc(N(C)C)ccc23)cc1. The experiment in a line: not read.
The subject of data set [20] is CN(C)c1ccc2c(-c3ccsc3C(=O)O)c3ccc(=[N+](C)C)cc-3[se]c2c1. Briefly: not read.
The test system of data set [21] is COc1cccc(-c2c3ccc(=[N+](C)C)cc-3[se]c3cc(N(C)C)ccc23)c1. The experiment in a line: not read.
Data set [22] relates to CN(C)c1cccc(-c2c3ccc(=[N+](C)C)cc-3[se]c3cc(N(C)C)ccc23)c1. Briefly: not read.
Data set [23] has as its system CN(C)c1ccc2c(CCCOc3ccccc3)c3ccc(=[N+](C)C)cc-3sc2c1. The experiment in a line: not read.
In data set [24] the test system is CN(C)c1ccc2c(-c3ccc(N4CCOCC4)cc3)c3ccc(=[N+](C)C)cc-3sc2c1. Briefly: not read.
Data set [25] concerns CCN(CC)C(=O)c1ccc(-c2c3ccc(=[N+](C)C)cc-3[se]c3cc(N(C)C)ccc23)s1. The experiment in a line: not read.
Data set [26] deals with CN(C)c1cccc(-c2c3ccc(=[N+](C)C)cc-3[te]c3cc(N(C)C)ccc23)c1. The experiment in a line: not read.
The test system of data set [27] is CN(C)c1ccc2c(-c3ccc(C(=O)O)s3)c3ccc(=[N+](C)C)cc-3sc2c1. The experiment in a line: not read.
Data set [28] concerns CN(C)c1ccc2c(-c3ccc(C(=O)O)s3)c3ccc(=[N+](C)C)cc-3[te]c2c1. The experiment in a line: not read.

With “ATP-dependent translocase ABCB1 (Mus musculus)”, the Michaelis constant (Km) worked out at 35 µM in [1]; 29 µM in [2]; 44 µM in data set [3]; 6 µM in data set [4]; 56 µM in [5]; 3.6 µM in data set [6]. The Km was 3.4 µM in data set [7]; 156 µM in [8]; 77 µM in [9]; 266 µM in [10]; 5.7 µM in [11]; 67 µM in data set [12]. The Michaelis constant (Km) in data set [13] turned out to be 75 µM.

Regarding “ATP-dependent translocase ABCB1 (Homo sapiens)”, the Km in [14] amounted to 4.4 µM; in data set [12] it was 8.3 µM; in data set [15], 4.9 µM; in data set [16], 111 µM; in data set [17] it was 3.2 µM; in data set [18], 8.3 µM. In addition, the Km is 9 µM in [19]; 56 µM in [20]; 3.3 µM in data set [21]; 3.5 µM in data set [22]; 3.2 µM in data set [23]; 10 µM in data set [24]. Further, the Km in data set [25] was 0.68 µM; in data set [26], 2 µM; in data set [27], 140 µM; in data set [28], 9.6 µM.
